In ChEMBL document CHEMBL2321734, “Novel antiviral activity of l-dideoxy bicyclic nucleoside analogues versus vaccinia and measles viruses in vitro” (J Med Chem, 2013):
Active and inactive are the calls of the source. The calls are words filed in the database; no cut-off is given here.

Key:
Vaccinia virus [1] = test: Antiviral activity against Vaccinia virus WR expressing luciferase reporter virus v3 infected in rabbit RK13 cells assessed as inhibition of early stages of VACV replication at 10 uM incubated for 30 mins prior to inoculation measured after 2 hrs by luciferase reporter gene assay relative to control; assay type: functional; details: Orthopoxvirus vaccinia, RK-13
Vaccinia virus [2] = test: Antiviral activity against Vaccinia virus WR infected in african green monkey BSC1 cells after 4 days by plaque reduction assay; assay type: functional, organism-based; details: Orthopoxvirus vaccinia, BSC-1, 96 h
BSC-1 [3] = test: Cytotoxicity against african green monkey BSC1 cells infected with Vaccinia virus-WR after 4 days; assay type: cell-based; details: chlorocebus aethiops, bsc-1, 96 h
BSC-1 [4] = test: Cytotoxicity against african green monkey BSC1 cells infected with Vaccinia virus-WR luciferase reporter virus v3 assessed as visible cytotoxic effect at 10 uM incubated for 30 mins prior to inoculation measured after 2 hrs by phase contrast microscopic analysis; assay type: cell-based; details: chlorocebus aethiops, bsc-1, 2 h
[5] = Cytotoxicity against african green monkey BSC1 cells assessed as ATP levels […] by CellTitre-Glo Luminescent Cell Viability assay; assay type: cell-based, BSC-1; details: chlorocebus aethiops
[6] = Cytotoxicity against human HFFF cells assessed as cell viability by CellTitre-Glo Luminescent Cell Viability assay; assay type: cell-based
Vaccinia virus [7] = test: Ratio of cidofovir IC50 to compound IC50 for Vaccinia virus WR; assay type: functional, Orthopoxvirus vaccinia
Measles morbillivirus [8] = test: Antiviral activity against wild type Measles virus mWTFb infected in simian B95a cells assessed as virus-induced cytopathogenicity incubated for 30 mins prior to inoculation measured after 3 days by phase contrast microscopy; assay type: functional, organism-based
Measles morbillivirus [9] = test: Ratio of ribavirin TCID50 to compound TCID50 for wild type Measles virus mWTFb; assay type: functional
Human alphaherpesvirus 1 [10] = test: Antiviral activity against HSV 1 NCPV 17+ infected in african green monkey BSC-1 cells assessed as virus-induced cytopathogenicity incubated for 30 mins prior to inoculation measured after 3 days by phase contrast microscopy; assay type: functional
How it was run: (§1)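 Cells grown to 80% confluence in 96-well plates and pretreated 30 min with drug-containing medium. Infection was 100 pfu (HSV-1/2, adenovirus 5) or 100 sfu (measles) per well, then 3 days in DMEM without FBS or antibiotics with drug at 1–100 µM. CPE was scored by phase contrast against virus-only controls. TCID50 is the 50% CPE reduction, averaged over 3 experiments by Reed–Muench.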

Human adenovirus 5 [11] = test: Antiviral activity against Adenovirus type 5 ATCC VR-5 infected in human HFFF cells assessed as virus-induced cytopathogenicity incubated for 30 mins prior to inoculation measured after 3 days by phase contrast microscopy; assay type: functional; how it was run: as §1
Measles morbillivirus [12] = test: Antiviral activity against Measles virus Edmonston infected in simian B95a cells assessed as virus-induced cytopathogenicity incubated for 30 mins prior to inoculation measured after 3 days by phase contrast microscopy; assay type: functional; how it was run: as §1
Human alphaherpesvirus 2 [13] = test: Antiviral activity against HSV 2 NCPV 132349 infected in african green monkey BSC-1 cells assessed as virus-induced cytopathogenicity incubated for 30 mins prior to inoculation measured after 3 days by phase contrast microscopy; assay type: functional; how it was run: as §1
Measles morbillivirus [14] = test: Antiviral activity against Measles virus Edmonston infected in african green monkey BSC-1 cells assessed as virus-induced cytopathogenicity incubated for 30 mins prior to inoculation measured after 3 days by phase contrast microscopy; assay type: functional; how it was run: as §1
Human alphaherpesvirus 1 [15] = test: Antiviral activity against HSV 1 NCPV 17+ infected in human HFFF cells assessed as virus-induced cytopathogenicity incubated for 30 mins prior to inoculation measured after 3 days by phase contrast microscopy; assay type: functional; how it was run: as §1
Human alphaherpesvirus 2 [16] = test: Antiviral activity against HSV 2 NCPV 132349 infected in human HFFF cells assessed as virus-induced cytopathogenicity incubated for 30 mins prior to inoculation measured after 3 days by phase contrast microscopy; assay type: functional; how it was run: as §1
[17] = Selectivity index, ratio of CC50 for african green monkey BSC1 cells to IC50 for Vaccinia virus-WR; assay type: functional, BSC-1
Human adenovirus 5 [18] = test: Antiviral activity against Adenovirus type 5 ATCC VR-5 infected in african green monkey BSC1 cells assessed as virus-induced cytopathogenicity incubated for 30 mins prior to inoculation measured after 3 days by phase contrast microscopy; assay type: functional, BSC-1; how it was run: as §1

| SMILES | inhibition at 10 µM (Vaccinia virus [1]) [%] | IC50 (Vaccinia virus [2]) [µM] | Activity (BSC-1 [3]) | Activity (BSC-1 [4]) | other results |
| --- | --- | --- | --- | --- | --- |
| CCCCCCOCCCCCCCCc1cc2cn([C@@H]3CC[C@H](CO)O3)c(=O)nc2o1 | 37.2 | 1.7 | Non-toxic | Non-toxic | – |
| CCCCCCCCc1cc2cn([C@@H]3CC[C@H](CO)O3)c(=O)nc2o1 | 41.9 | – | – | Non-toxic | – |
| CCCCCCCCCCc1cc2cn([C@@H]3CC[C@H](CO)O3)c(=O)nc2o1 | 45.7 | – | – | Non-toxic | – |
| CCC(C)OCCCCCCCCCc1cc2cn([C@@H]3CC[C@H](CO)O3)c(=O)nc2o1 (some centres not stated) | 69.9 | – | – | Non-toxic | – |
| CCCCCCCCCCOCCCCc1cc2cn([C@@H]3CC[C@H](CO)O3)c(=O)nc2o1 | 26.1 | 2.2 | Non-toxic | Non-toxic | – |
| COCCCCCCCCCCCCCc1cc2cn([C@@H]3CC[C@H](CO)O3)c(=O)nc2o1 | 60.5 | – | – | Non-toxic | – |
| CCCCCCc1cc2cn([C@@H]3CC[C@H](CO)O3)c(=O)nc2o1 | 70.7 | – | – | Non-toxic | – |
| CCCCCCOCCCCCCCCCc1cc2cn([C@@H]3CC[C@H](CO)O3)c(=O)nc2o1 | 35.7 | 0.19 | Non-toxic | Non-toxic | CC50 at 96 h [5]: 74.1 µM; CC50 [6]: > 100 µM; Ratio IC50 (Vaccinia virus [7]): 60 |
| NC(=O)c1ncn([C@@H]2O[C@H](CO)[C@@H](O)[C@H]2O)n1 [RIBAVIRIN] | – | – | – | – | IC50 (Measles morbillivirus [8]): 1160 µM |
| CC(C)(C)OCCCCCCCCCc1cc2cn([C@@H]3CC[C@H](CO)O3)c(=O)nc2o1 | 70.7 | – | – | Non-toxic | – |
| CCCCCCCc1cc2cn([C@@H]3CC[C@H](CO)O3)c(=O)nc2o1 | 43.2 | – | – | Non-toxic | – |
| CCCCOCCCCCCCCCc1cc2cn([C@@H]3CC[C@H](CO)O3)c(=O)nc2o1 | 27.5 | 1.8 | Non-toxic | Non-toxic | CC50 at 96 h [5]: > 100 µM; CC50 [6]: > 100 µM |
| CCCCCc1ccc(-c2cc3cn([C@@H]4CC[C@H](CO)O4)c(=O)nc3o2)cc1 | 73.6 | – | – | Non-toxic | – |
| CCCCCCCCCCCCc1cc2cn([C@@H]3CC[C@H](CO)O3)c(=O)nc2o1 | 96.4 | – | – | Non-toxic | – |
| CCCCCOCCCCCCCCCc1cc2cn([C@@H]3CC[C@H](CO)O3)c(=O)nc2o1 | 27.7 | 0.19 | Non-toxic | Non-toxic | Ratio (Measles morbillivirus [9]): 150; TCID50 (Human alphaherpesvirus 1 [10]): >50 µM; TCID50 (Human adenovirus 5 [11]): >50 µM; TCID50 (Measles morbillivirus [12]): >50 µM; TCID50 (Human alphaherpesvirus 2 [13]): >50 µM; TCID50 (Measles morbillivirus [14]): >50 µM; CC50 at 96 h [5]: > 100 µM; CC50 [6]: > 100 µM; TCID50 (Human alphaherpesvirus 1 [15]): >50 µM; Ratio IC50 (Vaccinia virus [7]): 60; TCID50 (Human alphaherpesvirus 2 [16]): >50 µM; Ratio CC50/IC50 [17]: >500; TCID50 (Human adenovirus 5 [18]): >50 µM |
| Nc1ccn(C[C@@H](CO)OCP(=O)(O)O)c(=O)n1 [CIDOFOVIR] | 94.6 | 11.5 | – | – | CC50 at 96 h [5]: > 100 µM; CC50 [6]: > 100 µM; inhibition (Measles morbillivirus [8]): inactive |
| CCCCCCCCCCCCCOCc1cc2cn([C@@H]3CC[C@H](CO)O3)c(=O)nc2o1 | 43.9 | 3.4 | Non-toxic | Non-toxic | – |
| CCCCc1ccc(-c2cc3cn([C@@H]4CC[C@H](CO)O4)c(=O)nc3o2)cc1 | 43.7 | – | – | Non-toxic | – |
| CCOCCCCCCCCCc1cc2cn([C@@H]3CC[C@H](CO)O3)c(=O)nc2o1 | 79.9 | 12.9 | Non-toxic | Non-toxic | CC50 at 96 h [5]: 79.4 µM; CC50 [6]: > 100 µM |
| COC[C@H]1OC(=O)c2coc3c2[C@@]1(C)C1=C(C3=O)[C@@H]2CCC(=O)[C@@]2(C)C[C@H]1OC(C)=O [WORTMANNIN] | – | – | – | – | IC50 (Measles morbillivirus [8]): 75 µM |
| CCCOCCCCCCCCCc1cc2cn([C@@H]3CC[C@H](CO)O3)c(=O)nc2o1 | 46.8 | 1.9 | Non-toxic | Non-toxic | CC50 at 96 h [5]: 89.1 µM; CC50 [6]: > 100 µM |
| CCCCCCCCCc1cc2cn([C@@H]3CC[C@H](CO)O3)c(=O)nc2o1 | 38.1 | – | – | Non-toxic | – |
| CC(C)COCCCCCCCCCc1cc2cn([C@@H]3CC[C@H](CO)O3)c(=O)nc2o1 | 64.3 | – | – | Non-toxic | – |
| CC(C)OCCCCCCCCCc1cc2cn([C@@H]3CC[C@H](CO)O3)c(=O)nc2o1 | 79.9 | – | – | Non-toxic | – |
